This is a sample that favours compounds with a hit; in the whole collection about 2.5% have one here.
NR2E3 ag-1 – human photoreceptor-specific nuclear receptor agonism; CHO-S Gal4-NCOR/VP16-NR2E3 two-hybrid, luciferase; inhibition of corepressor binding, % at 3.98 µM; Q9Y5X4; 0.35% of 360,000 active;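 active = inhibition above the mean of all tested compounds plus 3 SD, cut at about 70% in these data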;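 note: 0% = DMSO with NR2E3 transfected cells and 100% = cells lacking NR2E3 construct; higher means lower luciferase signal from less NR2E3 corepressor binding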
GASC-1 inh – blocks human GASC-1 demethylase activity | GST-JMJD2C(1-420) H3K9me3 demethylation, DELFIA europium | 0.069% of 330,000 active | inhibition, % at 2.35 µM | Q9H3R0;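 active = more than half of a compound's replicate wells show inhibition beyond 50%, single wells judged on their own value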;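 note: signal counts dimethyl H3K9 product captured on neutravidin plate; 0% = median of DMSO wells and 100% = 0.3 times that DMSO median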
ADAM10 inh – ADAM10 inhibition, QFRET primary screen; 0.62% of 370,000 active; inhibition, % at 7 µM; O14672; recombinant ADAM10, EDANS/DABCYL FRET peptide cleavage, 3 h;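 active = inhibition above a per-campaign cutoff equal to the mean of compounds falling between control-based bounds plus 3 SD, cut at about 20% in these data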;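 note: 0% = DMSO wells while the 100% control is not disclosed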
NR2E3 ag-2 – agonists of human nuclear receptor NR2E3. Q9Y5X4. GST-NR2E3/biotin-RetCOR TR-FRET, 1536-well. inhibition of corepressor binding, % at 4.78 µM. 0.12% of 320,000 active;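 active = percent inhibition above the cutoff of mean plus 3 SD of all tested compounds, set per screening campaign, cut at about 20% in these data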;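 note: 0% = DMSO wells and 100% = biotin wells as full block of FRET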
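System: GST-tagged NR2E3 plus biotinylated RetCOR corepressor; Buffer or medium: pH 7.5 Tris-based buffer; Probe or stimulus: RetCOR corepressor, biotinylated, 7 nM; Doses: compound at 4.8 µM, single dose; Schedule: 5 h incubation at 4 °C; Technique: time-resolved FRET; Evaluation: percent inhibition of TR-FRET ratio; Replication: one well per compound, singlicate testing.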
KLK7 zymogen act – activators of human kallikrein-7 zymogen; 0.9% of 370,000 active; activation, % at 7 µM; purified proKLK7, EDANS-DABCYL substrate fluorescence; 100% is mature enzyme control, 0% vehicle; P49862;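 active = activation above the mean of all tested compounds plus 3 SD, computed per campaign excluding outliers beyond control limits, cut at about 13% in these data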
ADAM17 inh – inhibitors of human ADAM17; P78536; 0.83% of 370,000 active; recombinant ADAM17, EDANS/DABCYL FRET peptide cleavage; inhibition, % at 6.95 µM;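 active = inhibition above the mean of compounds lying between control limits plus 3 SD, set per campaign, cut at about 8.5% in these data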;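 note: 0% = DMSO-only wells as the low control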
Target sequence (P78536 215-824 limits assumed): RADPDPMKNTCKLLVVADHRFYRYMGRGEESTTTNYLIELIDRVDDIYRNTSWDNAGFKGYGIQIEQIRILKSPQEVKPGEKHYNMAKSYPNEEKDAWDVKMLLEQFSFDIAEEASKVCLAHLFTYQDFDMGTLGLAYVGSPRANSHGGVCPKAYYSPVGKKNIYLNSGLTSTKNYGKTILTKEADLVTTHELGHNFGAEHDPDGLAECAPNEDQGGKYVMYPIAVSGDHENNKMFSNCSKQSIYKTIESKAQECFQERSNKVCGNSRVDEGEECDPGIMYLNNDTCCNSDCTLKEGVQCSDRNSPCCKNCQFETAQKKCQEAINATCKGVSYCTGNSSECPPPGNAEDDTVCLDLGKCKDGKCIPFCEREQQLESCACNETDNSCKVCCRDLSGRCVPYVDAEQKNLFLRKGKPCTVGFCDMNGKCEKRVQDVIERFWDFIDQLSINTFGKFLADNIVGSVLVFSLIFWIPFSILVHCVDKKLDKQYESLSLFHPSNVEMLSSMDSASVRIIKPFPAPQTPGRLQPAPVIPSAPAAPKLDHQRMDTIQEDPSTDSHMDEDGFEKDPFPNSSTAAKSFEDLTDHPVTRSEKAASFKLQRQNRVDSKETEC
proKLK7 act conf – proKLK7 activation, confirmation. shares compounds with KLK7 zymogen act. 68% of 3,200 active. purified proKLK7, EDANS-DABCYL substrate fluorescence; scaled: vehicle 0, mature enzyme 100. activation, % at 7 µM;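 active = activation, as change over the incubation, above the mean of all tested compounds plus 3 SD, cut at about 13% in these data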
EDANS-DABCYL int – optically interferes with EDANS-DABCYL signal, flagging KLK7 hits; shares compounds with KLK7 zymogen act; EDANS-DABCYL substrate fluorescence interference, no enzyme, 4 h; solvent 0%, active enzyme control 100%; activation, % at 7 µM; 80% of 3,200 active; AID 686952;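 active = activation above the all-compound mean plus 3 SD, ignoring values outside control-based bounds, cut at about 4.8% in these data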;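 note: value is the 4 h activation minus the activation read at time zero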
The depositor's hits bear a star.

What do the screens show for `CN(C)CC(=O)N[C@H]1C[C@@H]2O[C@@H](CO)CC[C@@H]2O[C@@H]1CCc1ccc(-c2ccc(F)cc2)cc1`?
ADAM10 inh: 2.9; KLK7 zymogen act: -0.7; ADAM17 inh: -0.5

How did S=C(NCc1ccccn1)Nc1cccc(Cl)c1 do in these assays?
NR2E3 ag-1: -2.1; GASC-1 inh: 0.1; ADAM10 inh: 0.5; NR2E3 ag-2: 2.7; KLK7 zymogen act: 0.0; ADAM17 inh: -2.9

What do the screens show for `Cc1cc2nc(/C=C/c3nc4cc(C)c(C)cc4[nH]3)[nH]c2cc1C`?
NR2E3 ag-1: -24.2; GASC-1 inh: -23.1; ADAM10 inh: -100.7; NR2E3 ag-2: -4.9; KLK7 zymogen act: -1.7; ADAM17 inh: -41.2

How did CCc1c(C)c2cc(Cl)c(O)c(CN(C)C)c2oc1=O do in these assays?
NR2E3 ag-1: -3.0; GASC-1 inh: 1.0; ADAM10 inh: inactive; NR2E3 ag-2: -0.6; KLK7 zymogen act: 79.5*; ADAM17 inh: inactive; proKLK7 act conf: 66.2*; EDANS-DABCYL int: 67.0*

What do the screens show for `CC(C)C[C@H](NC(=O)c1[nH]cnc1C(=O)N[C@@H](Cc1ccccc1)C(=O)OCc1ccccc1)C(=O)OC(C)(C)C`?
NR2E3 ag-1: -6.2; GASC-1 inh: -6.7; ADAM10 inh: 16.7; NR2E3 ag-2: -0.1; KLK7 zymogen act: -0.2; ADAM17 inh: 3.4

What do the screens show for `Cc1ccc(-c2c(NC(=O)C3CC3)nc3ncccn23)cc1`?
ADAM10 inh: inactive; KLK7 zymogen act: 22.7*; ADAM17 inh: -327.1; proKLK7 act conf: 29.7*; EDANS-DABCYL int: 34.6*

Results for COc1ccc(/C=C2\CCc3c2nc2ccccc2c3C(=O)O)cc1OC ?
NR2E3 ag-1: 2.1; GASC-1 inh: 7.9; ADAM10 inh: -193.8; NR2E3 ag-2: -2.5; KLK7 zymogen act: 15.9*; ADAM17 inh: -78.6; proKLK7 act conf: 55.0*; EDANS-DABCYL int: 65.5*

Results for O=C(Nc1ccc(C(=O)N2CCCCC2)cc1)Nc1cccc(Cl)c1 ?
NR2E3 ag-1: -66.1; GASC-1 inh: -1.4; ADAM10 inh: 4.1; NR2E3 ag-2: 0.3; KLK7 zymogen act: 0.4; ADAM17 inh: -2.6

How did O=C(Cc1cc(=O)oc2cc(O)ccc12)NC(Cc1ccc(Cl)cc1)C(=O)O (stereo not drawn) do in these assays?
NR2E3 ag-1: -4.4; GASC-1 inh: -0.9; ADAM10 inh: inactive; NR2E3 ag-2: -1.2; KLK7 zymogen act: 45.7*; ADAM17 inh: inactive; proKLK7 act conf: 65.0*; EDANS-DABCYL int: 68.0*

How did Cc1ccc(-c2c(C(=O)N/N=C/c3ccc4c(c3)OCO4)nnn2-c2nonc2N)cc1 do in these assays?
NR2E3 ag-1: -32.1; GASC-1 inh: 7.9; ADAM10 inh: -2.7; NR2E3 ag-2: -1.0; KLK7 zymogen act: 194.7*; ADAM17 inh: -5.2; proKLK7 act conf: 71.0*; EDANS-DABCYL int: 75.0*

What do the screens show for `COc1cccc2c(=O)c3ccccc3oc12`?
NR2E3 ag-1: -34.0; GASC-1 inh: -4.9; ADAM10 inh: -302.6; NR2E3 ag-2: -0.9; KLK7 zymogen act: 13.3*; ADAM17 inh: -91.1; proKLK7 act conf: 14.6*; EDANS-DABCYL int: 21.5*

How did CCn1c(O)c(N=NC(=O)CNc2cccc(C)c2)c2ccccc21 do in these assays?
NR2E3 ag-1: 7.8; GASC-1 inh: 4.4; ADAM10 inh: 0.5; NR2E3 ag-2: 3.0; KLK7 zymogen act: 0.7; ADAM17 inh: -11.6
